# From ChEMBL document CHEMBL1149329, “Synthesis and biological activity of sulfonamide derivatives of epipodophyllotoxin” (J Med Chem, 2004)
# Several values for one entry are separate records, joined by “and”; a condition that tells them apart may be missing. Equal entries are not always repeated.
# Legend:
# [1] = system: P388; assay: Evaluated for long-term survivors scored at day 60; 0/6; type: functional, Mus musculus
# [2] = system: L1210; assay: Inhibitory concentration required to reduce 50 percent L1210 cell growth; type: functional, cell-based; conditions: Mus musculus
# Method in brief: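 L1210 cells were grown in RPMI 1640 with 10% fetal calf serum, 2 mM glutamine, antibiotics and 10 mM HEPES (pH 7.4). Cells were exposed to compound for 48 h. MTT was then added for 4 h at 37 °C, and formazan was dissolved in DMSO and read at 540 nm. IC50 is the concentration reducing OD by 50%, from linear regression on the linear part of the curve. Triplicate.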
# [3] = system: P388; assay: Median survival time of treated animals/median survival time of control animals; type: functional, Mus musculus
# [4] = system: P388; assay: Antitumor activity against P388 leukemia at dose range of 3.12-50 mg/kg on day 1, activity expressed as maximum tolerated dose; type: functional, Mus musculus
# [5] = system: L1210; assay: Percent of L1210 cells in the G2+M phase of the cell cycle at a compound concentration of 0.5 uM; type: functional, Mus musculus
# Method in brief: (§1)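 L1210 cells (2.5 × 10⁵ cells/mL) were incubated for 21 h with compound at the stated concentration. Flow cytometry was run on 10⁴ cells per sample, and the percentage of cells in G2+M was recorded.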
# [6] = biological target: DNA topoisomerase II (Homo sapiens) (UniProt P11388+Q02880); assay: Inhibition of human DNA Topoisomerase II mediated DNA cleavage through the stabilization of transient DAN/topoisomerase II cleavage complex; type: protein assay
# Method in brief: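 Supercoiled pBS DNA (0.1 μg) preincubated 15 min at 30 °C with drug at 50 μM in 50 mM Tris-HCl pH 7.5, 1 mM ATP, 120 mM KCl, 10 mM MgCl2, 0.5 mM DTT, 0.1 mM EDTA, BSA. Two units human topo II added, 30 min at 30 °C. SDS/proteinase K digestion 30 min at 55 °C. 1% agarose gel with ethidium bromide; linear DNA percentage read, mean of three independent experiments.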
# [7] = system: L1210; assay: Percent of L1210 cells in the G2+M phase of the cell cycle at a compound concentration of 50 uM; type: functional, Mus musculus; method in brief: as §1
# [8] = system: L1210; assay: Percent of L1210 cells in the G2+M phase of the cell cycle at a compound concentration of 1 uM; type: functional, Mus musculus; method in brief: as §1
# [9] = system: L1210; assay: Percent of L1210 cells in the G2+M phase of the cell cycle at a compound concentration of 10 uM; type: functional, Mus musculus; method in brief: as §1
# [10] = system: L1210; assay: Percent of L1210 cells in the G2+M phase of the cell cycle at a compound concentration of 2.5 uM; type: functional, Mus musculus; method in brief: as §1
# [11] = system: L1210; assay: Percent of L1210 cells in the G2+M phase of the cell cycle at a compound concentration of 0.2 uM; type: functional, Mus musculus; method in brief: as §1
# [12] = system: L1210; assay: Percent of L1210 cells in the G2+M phase of the cell cycle at a compound concentration of 0.25 uM; type: functional, Mus musculus; method in brief: as §1
# [13] = system: A549; assay: Antitumor activity against A549 non small cell carcinoma at dose range of 3.12-12.5 mg/kg on day 14, 21, 28; activity expressed as maximum tolerated dose; type: functional, Homo sapiens
# Method in brief: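 A549 human lung tumour cells were implanted orthotopically, 10⁶ cells through the chest wall into the left pleural space of anaesthetised BALB/C nude mice. Once tumours were established, drug was given iv on days 14, 21 and 28 after tumour cell injection. The endpoint was life span, expressed as T/C (%) = median survival time of treated/control × 100. MTD was the dose causing no toxic death and/or no weight loss >20%.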
# [14] = system: P388; assay: Antitumor activity against P388 leukemia at dose range of 1.56-25 mg/kg on day 1, activity expressed as maximum tolerated dose; type: functional, Mus musculus
# [15] = system: L1210; assay: Percent of L1210 cells in the G2+M phase of the cell cycle at a compound concentration of 25 uM; type: functional, Mus musculus; method in brief: as §1
compound,measurement,setting,value
COc1cc([C@@H]2c3cc4c(cc3[C@@H](NS(=O)(=O)c3cccs3)[C@H]3COC(=O)[C@H]23)OCO4)cc(OC)c1O,LTS,[1],0
same,IC50,[2],170 nM
same,T/C,[3],102%
same,MTD,[4],12.5
same,Effect,[5],71%
same,Activity,[6],9
COc1cc([C@@H]2c3cc4c(cc3[C@@H](NS(=O)(=O)CCCN)[C@H]3COC(=O)[C@H]23)OCO4)cc(OC)c1O,IC50,[2],2500 nM
same,Effect,[7],75%
same,Activity,[6],45
CCCCCCCCS(=O)(=O)N[C@@H]1c2cc3c(cc2[C@@H](c2cc(OC)c(O)c(OC)c2)[C@H]2C(=O)OC[C@@H]21)OCO3,IC50,[2],250 nM
same,Effect,[8],76%
same,Activity,[6],35
COc1cc([C@@H]2c3cc4c(cc3[C@@H](NS(=O)(=O)c3sc(NC(C)=O)nc3C)[C@H]3COC(=O)[C@H]23)OCO4)cc(OC)c1O,IC50,[2],3600 nM
same,Effect,[9],68%
same,Activity,[6],7
CCCCN(CCCC)S(=O)(=O)N[C@@H]1c2cc3c(cc2[C@@H](c2cc(OC)c(O)c(OC)c2)[C@H]2C(=O)OC[C@@H]21)OCO3,IC50,[2],510 nM
same,Effect,[10],60%
same,Activity,[6],0
COc1cc([C@@H]2c3cc4c(cc3[C@@H](NS(=O)(=O)c3ccc(N)cc3)[C@H]3COC(=O)[C@H]23)OCO4)cc(OC)c1O,Effect,[11],75%
same,IC50,[2],340 nM
same,Activity,[6],0
CCN(CC)S(=O)(=O)N[C@@H]1c2cc3c(cc2[C@@H](c2cc(OC)c(O)c(OC)c2)[C@H]2C(=O)OC[C@@H]21)OCO3,Effect,[12],86%
same,LTS,[1],0
same,MTD,[13],6.25
same,IC50,[2],83 nM
same,T/C,[3],106% and 120%
same,MTD,[14],25
same,Activity,[6],24
CCCCCCCCCCCCCCCCS(=O)(=O)N[C@@H]1c2cc3c(cc2[C@@H](c2cc(OC)c(O)c(OC)c2)[C@H]2C(=O)OC[C@@H]21)OCO3,Effect,[15],73%
same,IC50,[2],5500 nM
same,Activity,[6],0
COc1cc([C@@H]2c3cc4c(cc3[C@@H](N=[N+]=[N-])[C@H]3COC(=O)[C@H]23)OCO4)cc(OC)c1O,IC50,[2],570 nM
same,Effect,[10],61%
same,Activity,[6],44
COc1cc([C@@H]2c3cc4c(cc3[C@@H](N)[C@H]3COC(=O)[C@H]23)OCO4)cc(OC)c1O,IC50,[2],630 nM
same,Effect,[10],57%
same,Activity,[6],0
COc1cc([C@@H]2c3cc4c(cc3[C@@H](NS(=O)(=O)c3ccc(N=[N+]=[N-])cc3)[C@H]3COC(=O)[C@H]23)OCO4)cc(OC)c1O,IC50,[2],210 nM
same,Effect,[5],69%
same,Activity,[6],9
